This note sets out measurements from PubChem BioAssay AID821 (SRMLSC, 2007).

The assay is described as follows: inhibition of LL 47 lung fibroblast growth, concentration-response curve, selectivity screen for endothelial cell growth inhibitor project, cellular system, ATP luminescence readout (AID 821).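 Also: 100% = median of untreated cell-only wells and 0% = no luminescence.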 Particulars: LL 47 lung fibroblast viability, ATP luminescence; at 20 µM (top of the series). The method, boiled down:
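Material – LL 47 human lung fibroblasts · Input – 1,150 cells/well · Doses – compound concentration series from 0.039 to 20 µM, 0.2% DMSO · Timing – 72 h exposure, 37 °C · Detection – CellTiter-Glo luminescence · Read-out basis – percent viability relative to untreated wells, EC50 via 4-parameter fit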

Structures are written as SMILES. Activity calls are given as the source filed them.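 The calls were made as follows: active = compounds whose fitted half-maximal concentration for reducing fibroblast viability is 100 µM or lower; inactive = the rest.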

The term viability denotes a read-out of living cells in per cent, often relative to untreated cells. With `CC1(c2ccccc2)CC(C)(C)N2C(=O)C3(C(C#N)=C(N)Oc4cc(O)ccc43)c3cccc1c32` (centres undefined), the viability is 87.7% (inactive).

With `COc1ccc(-c2cn3c(C)c(C(=O)Nc4cccc(NC(C)=O)c4)sc3n2)cc1`, the viability was 109% (inactive). The value for `CC1CCCC(NC(=O)C2CCN(S(=O)(=O)N3CCC4(CC3)OCCO4)CC2)C1C` (centres undefined) was 100% (inactive); that for `COc1ccccc1NC(=O)CC1C(=O)NCCN1C(=O)Nc1ccc(Cl)c(Cl)c1` (centres undefined) was 82.4% (inactive). In the case of `O/N=C1\CC/C(=N\O)c2nn(-c3ccccc3Cl)nc21`, the viability is 87.3% (inactive). Consider `CCCn1c(Nc2nc3ccccc3n2C)nc2ccccc21`, for which the viability was 102% (inactive). In the case of `Cc1c(CN(C)C(=O)c2sc3cc(Cl)ccc3c2Cl)cnn1C`, the viability was 94.6% (inactive). For the molecule `Cc1oc(-c2ccccc2F)nc1CN1CCC(C(=O)NCCC2=CCCCC2)CC1`, the viability was 83.4% (inactive). In the case of `Cc1c(Cl)cccc1-c1ccc(/C=N/n2cnnc2)o1`, the viability is 98.9% (inactive). The value for `CN1CCN(C(=O)c2ccc(COc3ccc(Cl)cc3Cl)cc2)CC1` was 103% (inactive). As for `CCOc1ccc(-c2n[nH]c(C)c2Oc2ccc(OC)cc2)c(O)c1`, the viability was 93.9% (inactive). For `c1ccc(CC2CCN(C3=Nc4cccc5cccc3c45)CC2)cc1`, the viability is 80.8% (inactive). On to `CCCCCCn1c(C)nc2c(c1=O)c1nc3ccccc3nc1n2/N=C/c1ccco1`, for which the viability is 111% (inactive). The value for `COc1ccc(CCNC(=O)c2ccc3c(=O)n(Cc4ccco4)c(=S)[nH]c3c2)cc1OC` was 112% (inactive); that for `CC(C)(C)NC(=O)c1cnn2c1NC(c1ccc(F)cc1)CC2C(F)(F)F` (centres undefined) was 99% (inactive); that for `O=C(Nc1nnc(-c2ccc3c(c2)OCCO3)o1)c1ccc(Cc2ccccc2)cc1` was 97.9% (inactive). On to `CCOc1ccc(NC(=S)Nc2ccc(C)c([N+](=O)[O-])c2)cc1`, for which the viability was 121% (inactive).

Consider `Cc1nn(-c2ccc(F)cc2)c(C)c1NS(=O)(=O)c1ccc(Cl)cc1`, for which the viability is 90.7% (inactive). Regarding `Nc1nc(-c2ccccc2)cc(-c2ccccc2O)n1`, the viability is 104% (inactive). Under `O=C(Nc1ccc2c(c1)CCC2)c1cnn2c1NC(c1ccco1)CC2C(F)(F)F` (centres undefined) stands 83.8% (inactive); under `CC(C)c1ccc(C2C3CSCC=C3C(C#N)=C(N)C2(C#N)C#N)cc1` (centres undefined), 88.4% (inactive).

In the case of `Cc1nn(CC(=O)Nc2ccc3c(c2)oc2ccccc23)c(=O)c2ccccc12`, the viability was 105% (inactive). With `COc1ccc2nc3oc(C(=O)N4CCN(c5ccccc5F)CC4)cc3cc2c1`, the viability was 108% (inactive). Regarding `CC[n+]1cc(-c2ccccc2)nc(N2CCOCC2)n1`, the viability is 99.9% (inactive). With `O=C(CC1CCCCC1)c1c(O)c2ccccc2oc1=O`, the viability was 88.5% (inactive).

`CC(C)(C)C1CC=C2C(C#N)=C(N)C(C#N)(C#N)C(c3cccs3)C2C1` (centres undefined): the viability was 94.4% (inactive). Under `CCC(C)NC(=O)c1c(N)n(/N=C/c2cccnc2)c2nc3ccccc3nc12` (centres undefined) stands 104% (inactive). As for `CCOC(=O)c1c(NC(=O)C2COc3ccccc3O2)sc(C(C)=O)c1C` (centres undefined), the viability is 104% (inactive). On to `Cc1cc(Cl)ccc1N=c1ssnc1Cl`, for which the viability was 104% (inactive). The value for `COc1ccc(N/N=C2/CCCCC2=O)cc1` was 123% (inactive); that for `Oc1ccc2oc3c(c2c1/C=N/n1cnnc1)CCCC3` was 99.5% (inactive); that for `Brc1ccc(-c2csc(NNC3=NCCCCC3)n2)cc1` was 90.2% (inactive). Take `COc1ccc(Cl)c(N2CCN(CCCNC(=O)Nc3ccc(C)cc3)CC2)c1`: the viability was 84.9% (inactive). The value for `Cc1cc(C(=O)OC(C)C(=O)Nc2cccc(S(=O)(=O)N3CCOCC3)c2)c(C)o1` (centres undefined) was 105% (inactive).
